From ChEMBL document CHEMBL4732078 (Eur J Med Chem, 2021)
Calls of active or inactive are those of the source. The calls are words filed in the database; no cut-off is given here.

How the values were obtained:
[1] = molecular target: T1, Phosphatidylinositol 4,5-bisphosphate 3-kinase catalytic subunit alpha isoform (Homo sapiens, UniProt P42336); assay: Inhibition of human PI3Kalpha using PIP2 as substrate in presence of ATP measured after 30 mins by HTRF assay
Summary of the method: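 HTRF kit assay. Enzyme incubated with 10 μM PIP2; reaction started by adding ATP and run 30 min at room temperature, then stop solution and detection mix added and luminescence read. Compounds kept as 10 mM DMSO stocks.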

[2] = molecular target: RAF proto-oncogene serine/threonine-protein kinase (Homo sapiens, UniProt P04049, Y340D/Y341D); assay: Inhibition of human recombinant c-Raf Y340D/Y341D mutant (306 to end residues) using inactive MEK1 as substrate incubated for 40 mins in presence of [gamma33P-ATP] by radiometric scintillation counting analysis
RAF proto-oncogene serine/threonine-protein kinase, sequence (P04049 whole entry Y340D/Y341D, canonical isoform): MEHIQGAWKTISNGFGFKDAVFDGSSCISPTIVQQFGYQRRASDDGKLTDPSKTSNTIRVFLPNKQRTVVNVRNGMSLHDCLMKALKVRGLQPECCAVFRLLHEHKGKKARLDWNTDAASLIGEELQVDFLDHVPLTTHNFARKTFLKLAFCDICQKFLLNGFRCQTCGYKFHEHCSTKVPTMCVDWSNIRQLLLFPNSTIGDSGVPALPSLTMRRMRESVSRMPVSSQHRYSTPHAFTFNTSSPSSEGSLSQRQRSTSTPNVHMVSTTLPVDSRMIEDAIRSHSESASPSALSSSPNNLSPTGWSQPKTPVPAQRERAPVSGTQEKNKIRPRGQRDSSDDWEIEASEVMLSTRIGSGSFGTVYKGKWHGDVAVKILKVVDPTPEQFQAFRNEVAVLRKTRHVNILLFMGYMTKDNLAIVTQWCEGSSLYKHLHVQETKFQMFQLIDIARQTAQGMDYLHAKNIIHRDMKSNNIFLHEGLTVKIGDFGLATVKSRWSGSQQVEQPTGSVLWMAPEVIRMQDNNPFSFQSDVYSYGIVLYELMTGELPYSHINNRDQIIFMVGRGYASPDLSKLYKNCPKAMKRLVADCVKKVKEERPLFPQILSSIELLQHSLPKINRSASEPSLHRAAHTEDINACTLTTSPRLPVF

[3] = molecular target: T1, Phosphatidylinositol 4,5-bisphosphate 3-kinase catalytic subunit alpha isoform; assay: Inhibition of PI3Kalpha in human U87MG cells assessed as reduction in rhIGF1-stimulated AKT phosphorylation at Thr308 treated for 1 hr followed by incubation with IGF1 for 10 mins by western blot analysis; type: cell-based; conditions: U-87 MG, dose 0.01-1 µM, time 70.0 min
Summary of the method: (§1)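 U87MG or Rh30 cells held 24 h in serum-free medium, exposed to compound for 1 h, then stimulated with 50 ng/ml IGF-I for 10 min. Lysates blotted for Akt, pAkt T308 and pAkt S473.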

[4] = molecular target: T1, Phosphatidylinositol 4,5-bisphosphate 3-kinase catalytic subunit alpha isoform; assay: Inhibition of PI3Kalpha in human Rh30 cells assessed as reduction in rhIGF1-stimulated AKT phosphorylation at Ser473 treated for 1 hr followed by incubation with IGF1 for 10 mins by western blot analysis; type: cell-based; conditions: dose 0.01-1 µM, time 70.0 min; summary of the method: as §1
[5] = molecular target: T1, Phosphatidylinositol 4,5-bisphosphate 3-kinase catalytic subunit alpha isoform; assay: Inhibition of PI3Kalpha in human Rh30 cells assessed as reduction in rhIGF1-stimulated AKT phosphorylation at Thr308 treated for 1 hr followed by incubation with IGF1 for 10 mins by western blot analysis; type: cell-based; conditions: dose 0.01-1 µM, time 70.0 min; summary of the method: as §1
BT-474 = assay: Antiproliferative activity against human BT-474 cells assessed as reduction in cell viability after 72 hrs by sulforhodamine B assay; type: functional, cell-based; conditions: BT-474, 72 h
Summary of the method: (§2)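 SRB assay. Exponentially growing cells seeded at 3000–5000/well, compounds added serially diluted after 24 h, cultured 72 h. Cells fixed with 10% TCA, stained with SRB, dye dissolved in 10 mM Tris-HCl, absorbance read at 560 nm. Inhibition = (ODcontrol − ODtreated)/ODcontrol × 100%. IC50 is the mean of at least three independent tests.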

MDA-MB-231 = assay: Antiproliferative activity against human MDA-MB-231 cells assessed as reduction in cell viability after 72 hrs by sulforhodamine B assay; type: functional, cell-based; conditions: MDA-MB-231, 72 h; summary of the method: as §2
HCC1954 = assay: Antiproliferative activity against human HCC1954 cells assessed as reduction in cell viability after 72 hrs by sulforhodamine B assay; type: functional, cell-based; conditions: HCC1954, 72 h; summary of the method: as §2
SK-BR-3 = assay: Antiproliferative activity against human SK-BR-3 cells assessed as reduction in cell viability after 72 hrs by sulforhodamine B assay; type: functional, cell-based; conditions: SK-BR-3, 72 h; summary of the method: as §2
SK-OV-3 = assay: Antitumor activity against human SK-OV-3 cells xenografted in BALB/cA nude mouse assessed as tumor growth at 10 mg/kg, po administered once a day for 21 days and measured twice per week; type: functional; conditions: dose 10 mg/kg/day; time 21 day
Summary of the method: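 Female BALB/cA nude mice, 4–5 weeks old. SKOV-3 xenografts passaged once in vivo, then 1.5 mm³ fragments implanted s.c. in the right flank by trocar. At about 100 mm³ mice were randomized to vehicle or drug given orally once daily. Tumor size and body weight measured twice weekly; V = length × width²/2.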

[6] = Toxicity in 6 hrs fasted BALB/cA nude mouse xenografted with human SK-OV-3 cells assessed as blood glucose tolerance at 5 to 20 mg/kg, po administered once a day for 18 days and measured upto 2 hrs post-last dose by oral glucose tolerance test; type: organism-based; conditions: in vivo, 432 h, dose 5-20 mg/kg/day, time 18 day
Summary of the method: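 Female BALB/cA nude mice, 4–5 weeks old, carried s.c. SKOV-3 xenograft fragments. They were dosed orally once daily for 18 days with vehicle or compound, then fasted 6 h and given glucose orally at 2 g/kg. Blood was sampled at set times up to 2 h, and glucose was measured with a blood glucose meter.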

[7] = Metabolic stability in human hepatocytes assessed as half life; type: ADME, cell-based, Hepatocyte
[8] = Metabolic stability in cynomolgus monkey hepatocytes assessed as half life; type: ADME, cell-based, Macaca fascicularis, Hepatocyte
[9] = Metabolic stability in mouse hepatocytes assessed as half life; type: ADME, cell-based, Hepatocyte
[10] = Metabolic stability in mouse hepatocytes assessed as intrinsic clearance; type: ADME, cell-based, Hepatocyte; conditions: read-out: CLH
[11] = Cmax in rat at 10 mg/kg, po; type: ADME, organism-based; design: route oral, dose 10 mg/kg; conditions: in vivo
Summary of the method: (§3)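 Male rats given 10 mg/kg p.o.; Cmax and terminal half-life taken from the plasma concentration–time profile.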

[12] = Tmax in rat at 10 mg/kg, po; type: ADME, organism-based; conditions: in vivo
Summary of the method: (§4)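 Male rats were dosed orally at 10 mg/kg, with a parallel i.v. arm at 5 mg/kg. Plasma PK parameters were derived, including Cmax, Tmax, T1/2 and AUC0-∞, with oral bioavailability (F) reported against the i.v. arm.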

[13] = Half life in rat at 10 mg/kg, po; type: ADME, organism-based; conditions: in vivo; summary of the method: as §3
[14] = AUC (0 to infinity) in rat at 10 mg/kg, po; type: ADME, organism-based; design: route oral, time infinity, dose 10 mg/kg; conditions: in vivo
Summary of the method: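 Male rats dosed orally at 10 mg/kg; plasma exposure followed to give AUC0-∞ (i.v. arm at 5 mg/kg run alongside).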

[15] = Oral bioavailability in rat at 10 mg/kg; type: ADME, organism-based; conditions: in vivo; summary of the method: as §4
[16] = molecular target: T1, Phosphatidylinositol 4,5-bisphosphate 3-kinase catalytic subunit alpha isoform; assay: Inhibition of PI3Kalpha (unknown origin) transfected in human Rh30 cells assessed as reduction in AKT phosphorylation at Thr308 residue at 14 nM by western blot analysis; type: cell-based
Summary of the method: (§5)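 Rh30 cells ectopically expressing membrane-anchored, N-terminally myristoylated, constitutively active p110α, β, γ or δ. Akt phosphorylation assessed by Western blot; lysates made in RIPA buffer, equal protein heated at 95 °C for 10 min in SDS loading buffer.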

[17] = molecular target: Phosphatidylinositol 4,5-bisphosphate 3-kinase catalytic subunit gamma isoform (Homo sapiens) (UniProt P48736); assay: Inhibition of PI3Kgamma (unknown origin) transfected in human Rh30 cells assessed as reduction in AKT phosphorylation at Thr308 residue at 10XIC50 by western blot analysis; type: cell-based; summary of the method: as §5
Phosphatidylinositol 4,5-bisphosphate 3-kinase catalytic subunit gamma isoform (Homo sapiens), sequence (P48736 whole entry, looked up, canonical isoform): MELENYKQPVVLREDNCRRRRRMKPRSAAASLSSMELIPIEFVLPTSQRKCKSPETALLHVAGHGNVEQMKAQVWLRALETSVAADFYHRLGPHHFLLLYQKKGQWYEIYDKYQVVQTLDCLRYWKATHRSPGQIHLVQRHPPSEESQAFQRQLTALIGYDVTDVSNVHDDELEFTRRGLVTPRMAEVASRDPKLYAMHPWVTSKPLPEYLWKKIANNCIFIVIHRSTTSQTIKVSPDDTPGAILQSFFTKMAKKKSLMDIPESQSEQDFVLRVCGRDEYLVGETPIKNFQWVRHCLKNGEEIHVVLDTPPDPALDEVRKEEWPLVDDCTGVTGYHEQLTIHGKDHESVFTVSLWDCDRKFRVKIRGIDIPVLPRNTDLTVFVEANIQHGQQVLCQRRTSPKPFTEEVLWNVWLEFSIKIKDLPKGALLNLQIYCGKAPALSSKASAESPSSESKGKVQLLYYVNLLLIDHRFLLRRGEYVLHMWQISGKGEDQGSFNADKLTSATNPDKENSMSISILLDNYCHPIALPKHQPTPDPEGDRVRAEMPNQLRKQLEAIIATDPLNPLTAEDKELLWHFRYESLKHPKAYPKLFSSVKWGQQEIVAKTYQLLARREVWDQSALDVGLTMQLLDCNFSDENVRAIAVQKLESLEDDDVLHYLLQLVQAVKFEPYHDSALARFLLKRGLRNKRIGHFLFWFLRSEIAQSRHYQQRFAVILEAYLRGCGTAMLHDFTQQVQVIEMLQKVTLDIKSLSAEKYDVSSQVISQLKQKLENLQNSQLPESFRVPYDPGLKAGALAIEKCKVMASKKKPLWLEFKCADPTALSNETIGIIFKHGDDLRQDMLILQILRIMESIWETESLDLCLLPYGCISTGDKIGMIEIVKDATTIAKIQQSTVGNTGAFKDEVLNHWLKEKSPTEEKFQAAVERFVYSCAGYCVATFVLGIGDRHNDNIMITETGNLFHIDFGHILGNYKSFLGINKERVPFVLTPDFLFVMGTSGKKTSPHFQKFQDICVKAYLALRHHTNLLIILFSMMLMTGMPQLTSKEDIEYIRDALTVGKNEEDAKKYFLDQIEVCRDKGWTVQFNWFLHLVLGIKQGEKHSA

[18] = molecular target: Phosphatidylinositol 4,5-bisphosphate 3-kinase catalytic subunit delta isoform (Homo sapiens) (UniProt O00329); assay: Inhibition of PI3Kdelta (unknown origin) transfected in human Rh30 cells assessed as reduction in AKT phosphorylation at Thr308 residue at 10XIC50 by western blot analysis; type: cell-based; summary of the method: as §5
Phosphatidylinositol 4,5-bisphosphate 3-kinase catalytic subunit delta isoform (Homo sapiens), sequence (O00329 whole entry, canonical isoform): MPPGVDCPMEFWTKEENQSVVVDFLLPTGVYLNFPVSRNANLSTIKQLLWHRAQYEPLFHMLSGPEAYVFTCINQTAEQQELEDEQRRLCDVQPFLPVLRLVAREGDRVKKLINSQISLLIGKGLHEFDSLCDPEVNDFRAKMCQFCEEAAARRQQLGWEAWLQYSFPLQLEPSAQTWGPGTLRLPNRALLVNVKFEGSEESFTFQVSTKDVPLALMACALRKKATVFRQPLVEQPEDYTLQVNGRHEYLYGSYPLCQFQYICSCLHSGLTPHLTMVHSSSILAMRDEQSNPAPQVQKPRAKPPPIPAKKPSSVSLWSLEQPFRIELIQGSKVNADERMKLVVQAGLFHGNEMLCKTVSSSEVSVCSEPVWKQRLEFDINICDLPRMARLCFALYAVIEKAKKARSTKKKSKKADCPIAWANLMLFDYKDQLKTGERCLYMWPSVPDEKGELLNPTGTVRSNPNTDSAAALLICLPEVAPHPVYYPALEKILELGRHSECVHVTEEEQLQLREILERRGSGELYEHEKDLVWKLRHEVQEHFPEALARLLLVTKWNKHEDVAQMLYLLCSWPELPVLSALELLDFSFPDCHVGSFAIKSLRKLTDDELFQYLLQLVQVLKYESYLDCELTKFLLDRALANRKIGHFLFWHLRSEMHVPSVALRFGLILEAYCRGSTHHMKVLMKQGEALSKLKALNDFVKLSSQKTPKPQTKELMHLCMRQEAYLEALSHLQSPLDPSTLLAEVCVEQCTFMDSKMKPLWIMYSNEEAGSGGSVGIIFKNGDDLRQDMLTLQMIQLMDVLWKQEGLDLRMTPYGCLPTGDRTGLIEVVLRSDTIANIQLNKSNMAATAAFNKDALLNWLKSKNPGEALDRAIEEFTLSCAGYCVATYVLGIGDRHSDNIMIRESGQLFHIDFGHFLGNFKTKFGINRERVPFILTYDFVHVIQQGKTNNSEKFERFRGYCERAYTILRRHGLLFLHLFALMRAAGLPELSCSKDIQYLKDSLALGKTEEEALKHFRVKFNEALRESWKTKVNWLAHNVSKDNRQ

PC-3 = assay: Antiproliferative activity against human PC-3 cells assessed as reduction in cell viability after 72 hrs by sulforhodamine B assay; type: functional, cell-based; conditions: PC-3, 72 h; summary of the method: as §2
[19] = molecular target: CYP450 (isoform not stated) (Homo sapiens, UniProt P04798+P05177+P05181+P08684+P10632+P10635+P11509+P11712+P13584+P20813+P20815+P20853+P24462+P24903+P33260+P33261+P51589+P78329+P98187+Q02928+Q08477+Q16678+Q16696+Q5TCH4+Q6VVX0+Q7Z449+Q8TAV3+Q96SQ9+Q9HB55); assay: Inhibition of CYP450 (unknown origin); type: ADME, protein assay

T1 sequence (P42336 whole entry, canonical isoform): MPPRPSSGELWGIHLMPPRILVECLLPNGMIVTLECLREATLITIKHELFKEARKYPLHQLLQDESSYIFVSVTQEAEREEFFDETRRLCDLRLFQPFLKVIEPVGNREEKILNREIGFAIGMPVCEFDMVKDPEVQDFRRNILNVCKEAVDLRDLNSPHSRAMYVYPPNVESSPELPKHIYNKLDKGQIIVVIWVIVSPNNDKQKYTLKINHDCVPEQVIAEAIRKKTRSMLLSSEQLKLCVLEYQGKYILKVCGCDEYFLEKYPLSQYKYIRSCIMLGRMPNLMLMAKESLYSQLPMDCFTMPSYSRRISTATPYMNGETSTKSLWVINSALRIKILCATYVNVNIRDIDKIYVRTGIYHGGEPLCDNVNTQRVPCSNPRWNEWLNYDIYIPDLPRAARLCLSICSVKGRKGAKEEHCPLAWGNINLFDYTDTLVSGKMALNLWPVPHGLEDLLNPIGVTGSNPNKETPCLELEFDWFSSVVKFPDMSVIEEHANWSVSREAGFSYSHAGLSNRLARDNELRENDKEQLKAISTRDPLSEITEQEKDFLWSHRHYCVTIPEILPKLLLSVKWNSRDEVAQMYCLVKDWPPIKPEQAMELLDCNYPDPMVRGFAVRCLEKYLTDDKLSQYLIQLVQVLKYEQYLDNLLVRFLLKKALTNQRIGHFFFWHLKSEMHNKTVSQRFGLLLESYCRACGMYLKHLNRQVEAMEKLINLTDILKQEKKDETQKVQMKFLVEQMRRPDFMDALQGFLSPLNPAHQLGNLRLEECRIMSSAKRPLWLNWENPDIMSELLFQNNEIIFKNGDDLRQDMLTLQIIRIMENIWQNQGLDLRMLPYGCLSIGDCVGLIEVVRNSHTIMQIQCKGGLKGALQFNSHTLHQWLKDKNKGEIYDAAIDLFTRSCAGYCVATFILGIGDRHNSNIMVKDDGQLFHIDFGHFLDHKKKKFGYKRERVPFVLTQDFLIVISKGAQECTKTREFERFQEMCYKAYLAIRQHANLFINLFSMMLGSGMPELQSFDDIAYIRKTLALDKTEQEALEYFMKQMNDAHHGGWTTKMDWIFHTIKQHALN

With `COC(=O)Nc1cc(C(F)(F)F)c(-c2nc(N3CCOCC3)c3cc(CN4CCN(S(C)(=O)=O)CC4)cn3n2)cn1` [RISOVALISIB] the IC50 [1] was 5.9 nM, the IC50 [2] was 1000 nM and the inhibition [3] was “Dose-dependent effect”. The inhibition [4] was “Dose-dependent effect”, the inhibition [5] was “Dose-dependent effect” and the IC50 (BT-474) was < 1000 nM. The IC50 (MDA-MB-231) was < 1000 nM, the IC50 (HCC1954) was < 1000 nM and the IC50 (SK-BR-3) was < 1000 nM. The Activity (SK-OV-3) was 48.1%, the Activity [6] was “Non-Toxic” and the half-life [7] was 6.79 h. The half-life [8] was 0.717 h, the half-life [9] was 1.56 h and the CLint scaled [10] was 21.6 mL/min/kg. It also gave a Cmax [11] of 832 ng/mL, a Tmax [12] of 0.875 h and a half-life [13] of 1.49 h. For the same compound, the AUC(0-inf) [14] was 2750 ng·h/mL, the bioavailability [15] was 36.9% and the inhibition [16] was “Active”. For the same compound, the inhibition [17] was “Active”, the inhibition [18] was “Active” and the IC50 (PC-3) was < 1000 nM. The IC50 [19] was > 30000 nM.
